Test results as given in ChEMBL document CHEMBL1141764, “Pentasaccharide glycosides from the roots of Ipomoea murucoides” (2005).
In brackets after ≈: the same amount, converted by molar mass. Activity calls are given as the source filed them. The rule behind the calls is not given here.

Legend:
Assay type in all cases: functional
[1] = test system: OVCAR-5; test: Cytotoxicity against human OVCAR5 cells after 72 hrs; conditions: OVCAR-5, 72 h, read-out: ED50 (the source's name)
In short: (§1)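 Cells kept in RPMI with 10% FBS at 37 °C, 5% CO2, humidified. Log-phase cells exposed in triplicate to 1.0-100 µg/mL for 72 h at 37 °C. Cell density read by protein analysis. ED50 (dose giving 50% inhibition of control growth) estimated from semilog plot of concentration (µg/mL) versus percent viable cells.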

[2] = test system: HCT-15; test: Cytotoxicity against human HCT15 cells after 72 hrs; conditions: for EC50: HCT-15, 72 h, read-out: ED50 (the source's name); in short: as §1
[3] = test system: UISO-SQC1; test: (§2) Cytotoxicity against human UISO-SQC1 cells after 72 hrs; in short: as §1
[4] = as §2; conditions: UISO-SQC1, 72 h, read-out: ED50 (the source's name); in short: as §1

Row | SMILES | EC50 [1] [µg/mL] | Activity [2] | Activity [3] | EC50 [2] [µg/mL] | EC50 [4] [µg/mL]
1 | CCCCCCCCCCCC(=O)O[C@H]1[C@H](O[C@@H]2[C@@H](O)[C@H]3OC(=O)CCCCCCCCCC(CCCCC)O[C@@H]4O[C@H](C)[C@@H](O)[C@H](O)[C@H]4OC3O[C@H]2C)O[C@@H](C)[C@H](O[C@@H]2O[C@@H](C)[C@H](OC(C)=O)[C@@H](O)[C@H]2O[C@@H]2O[C@H](CO)[C@@H](O)[C@H](O)[C@H]2O)[C@H]1O (stereo not given in full) [MURUCIN 1] | 5 (≈ 4.08 µM) | inactive | inactive |  | 
2 | CCCCCCCCCCCC(=O)O[C@H]1[C@H](O[C@@H]2[C@@H](O)[C@H]3OC(=O)CCCCCCCCCC(CCCCC)O[C@@H]4O[C@H](C)[C@@H](O)[C@H](O)[C@H]4OC3O[C@H]2C)O[C@@H](C)[C@H](O[C@@H]2O[C@@H](C)[C@H](OC(=O)CC)[C@@H](O)[C@H]2O[C@@H]2O[C@H](CO)[C@@H](O)[C@H](O)[C@H]2O)[C@H]1O (stereo not given in full) [MURUCIN 2] | > 20 |  |  | > 20 | > 20
3 | CCCCCCCCCCCC(=O)O[C@H]1[C@H](O[C@@H]2[C@@H](O)[C@H]3OC(=O)CCCCCCCCCC(CCCCC)O[C@@H]4O[C@H](C)[C@@H](O)[C@H](O)[C@H]4OC3O[C@H]2C)O[C@@H](C)[C@H](O[C@@H]2O[C@@H](C)[C@H](OC(=O)CCC)[C@@H](O)[C@H]2O[C@@H]2O[C@H](CO)[C@@H](O)[C@H](O)[C@H]2O)[C@H]1O (stereo not given in full) [MURUCIN 3] | > 20 |  |  | > 20 | > 20
4 | CCCCCCCCCCCC(=O)O[C@H]1[C@H](O[C@@H]2[C@@H](O)[C@H]3OC(=O)CCCCCCCCCC(CCCCC)O[C@@H]4O[C@H](C)[C@@H](O)[C@H](O)[C@H]4OC3O[C@H]2C)O[C@@H](C)[C@H](O[C@@H]2O[C@@H](C)[C@H](OC(=O)C(C)CC)[C@@H](O)[C@H]2O[C@@H]2O[C@H](CO)[C@@H](O)[C@H](O)[C@H]2O)[C@H]1O (stereo not given in full) [MURUCIN 4] | > 20 |  |  | > 20 | > 20
5 | CCCCCCCCCCCC(=O)O[C@H]1[C@H](O[C@@H]2[C@@H](O)[C@H]3OC(=O)CCCCCCCCCC(CCCCC)O[C@@H]4O[C@H](C)[C@@H](O)[C@H](O)[C@H]4OC3O[C@H]2C)O[C@@H](C)[C@H](O[C@@H]2O[C@@H](C)[C@H](OC(=O)C(C)C(C)O)[C@@H](O)[C@H]2O[C@@H]2O[C@H](CO)[C@@H](O)[C@H](O)[C@H]2O)[C@H]1O (stereo not given in full) [MURUCIN 5] | > 20 |  |  | > 20 | > 20
